Source: ChEMBL document CHEMBL1138485, “Discovery of inducible nitric oxide synthase (iNOS) inhibitor development candidate KD7332, part 1: Identification of a novel, potent, and selective series of quinolinone iNOS dimerization inhibitors that are orally active in rodent pain models” (J Med Chem, 2009)

Assays:
[1] = molecular target: T1, Nitric oxide synthase, inducible (Homo sapiens, UniProt P35228); experiment: Inhibition of human iNOS expressed in HEK293 cells assessed as NO production by transient transfection assay; assay type: cell-based
T1 sequence (P35228 whole entry): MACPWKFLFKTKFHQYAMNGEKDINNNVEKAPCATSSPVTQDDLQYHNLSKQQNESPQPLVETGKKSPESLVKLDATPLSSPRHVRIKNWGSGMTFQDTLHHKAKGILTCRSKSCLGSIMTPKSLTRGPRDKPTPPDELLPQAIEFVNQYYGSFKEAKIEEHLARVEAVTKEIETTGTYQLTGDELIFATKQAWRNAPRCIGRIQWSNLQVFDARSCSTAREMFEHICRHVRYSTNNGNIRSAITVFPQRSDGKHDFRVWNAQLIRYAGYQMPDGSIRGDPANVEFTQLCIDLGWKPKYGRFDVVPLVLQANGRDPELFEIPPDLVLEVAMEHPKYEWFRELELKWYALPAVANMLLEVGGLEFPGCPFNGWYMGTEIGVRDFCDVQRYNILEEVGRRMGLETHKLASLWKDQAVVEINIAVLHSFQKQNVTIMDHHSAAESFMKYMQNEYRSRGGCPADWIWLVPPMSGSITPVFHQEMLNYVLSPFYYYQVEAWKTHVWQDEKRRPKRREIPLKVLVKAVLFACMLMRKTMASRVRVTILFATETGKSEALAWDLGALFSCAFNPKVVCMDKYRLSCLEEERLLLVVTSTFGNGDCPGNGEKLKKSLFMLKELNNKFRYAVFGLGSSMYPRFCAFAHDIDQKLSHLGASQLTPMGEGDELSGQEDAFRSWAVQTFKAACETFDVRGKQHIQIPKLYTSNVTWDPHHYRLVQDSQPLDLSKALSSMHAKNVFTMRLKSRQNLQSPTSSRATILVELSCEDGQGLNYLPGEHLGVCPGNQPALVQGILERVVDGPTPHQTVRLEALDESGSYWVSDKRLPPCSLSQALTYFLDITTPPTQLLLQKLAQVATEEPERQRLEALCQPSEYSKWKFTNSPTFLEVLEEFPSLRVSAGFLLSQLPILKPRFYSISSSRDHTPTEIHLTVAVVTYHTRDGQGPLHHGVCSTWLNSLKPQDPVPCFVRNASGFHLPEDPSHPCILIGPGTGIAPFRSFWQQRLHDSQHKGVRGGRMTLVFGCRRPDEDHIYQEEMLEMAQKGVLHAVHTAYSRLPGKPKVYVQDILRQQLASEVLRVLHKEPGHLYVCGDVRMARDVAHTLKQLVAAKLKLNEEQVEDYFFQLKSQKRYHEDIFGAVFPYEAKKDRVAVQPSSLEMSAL
Outline: (§1)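 HEK293 cells grown to ~70% confluence in DMEM/10% FBS with pen/strep. Cells transiently transfected with 10 µg human or murine iNOS plasmid (Fugene 6), 4 h at 37 °C, 10% CO2. Trypsinized, plated at 5 × 10⁵ cells/mL and dosed at once; 1400W 100 µM final as positive control. After 18 h, NO read as DAN fluorescence (10 µg/mL, 20 min RT, then NaOH). EC50 from 3 runs, 10-point curves, n = 8/point.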

Mus musculus = experiment: Reduction of plasma nitrate level in LPS-challenged BALB/c mouse at 30 mg/kg, po; assay type: functional; design: scale not given: the % may be the effect or the level left
Outline: (§2)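 Male Balb/c mice were dosed by oral gavage (90% PEG/5% Tween 80/5% PVP + 90% CMC (0.5% w/v)) at t = 0 h, 30 mg/kg for single-dose lines. LPS 10 mg/kg ip in 0.9% NaCl followed immediately. At 6 h, EDTA plasma was taken for nitrate and drug levels. Nitrate reduction is relative to vehicle; ED50 came from full oral dose-response.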

[2] = molecular target: T2, Nitric oxide synthase, inducible (Mus musculus, UniProt P29477); experiment: Inhibition of mouse iNOS expressed in HEK293 cells assessed as NO production in by transient transfection assay; assay type: cell-based; outline: as §1
T2 sequence (P29477 whole entry): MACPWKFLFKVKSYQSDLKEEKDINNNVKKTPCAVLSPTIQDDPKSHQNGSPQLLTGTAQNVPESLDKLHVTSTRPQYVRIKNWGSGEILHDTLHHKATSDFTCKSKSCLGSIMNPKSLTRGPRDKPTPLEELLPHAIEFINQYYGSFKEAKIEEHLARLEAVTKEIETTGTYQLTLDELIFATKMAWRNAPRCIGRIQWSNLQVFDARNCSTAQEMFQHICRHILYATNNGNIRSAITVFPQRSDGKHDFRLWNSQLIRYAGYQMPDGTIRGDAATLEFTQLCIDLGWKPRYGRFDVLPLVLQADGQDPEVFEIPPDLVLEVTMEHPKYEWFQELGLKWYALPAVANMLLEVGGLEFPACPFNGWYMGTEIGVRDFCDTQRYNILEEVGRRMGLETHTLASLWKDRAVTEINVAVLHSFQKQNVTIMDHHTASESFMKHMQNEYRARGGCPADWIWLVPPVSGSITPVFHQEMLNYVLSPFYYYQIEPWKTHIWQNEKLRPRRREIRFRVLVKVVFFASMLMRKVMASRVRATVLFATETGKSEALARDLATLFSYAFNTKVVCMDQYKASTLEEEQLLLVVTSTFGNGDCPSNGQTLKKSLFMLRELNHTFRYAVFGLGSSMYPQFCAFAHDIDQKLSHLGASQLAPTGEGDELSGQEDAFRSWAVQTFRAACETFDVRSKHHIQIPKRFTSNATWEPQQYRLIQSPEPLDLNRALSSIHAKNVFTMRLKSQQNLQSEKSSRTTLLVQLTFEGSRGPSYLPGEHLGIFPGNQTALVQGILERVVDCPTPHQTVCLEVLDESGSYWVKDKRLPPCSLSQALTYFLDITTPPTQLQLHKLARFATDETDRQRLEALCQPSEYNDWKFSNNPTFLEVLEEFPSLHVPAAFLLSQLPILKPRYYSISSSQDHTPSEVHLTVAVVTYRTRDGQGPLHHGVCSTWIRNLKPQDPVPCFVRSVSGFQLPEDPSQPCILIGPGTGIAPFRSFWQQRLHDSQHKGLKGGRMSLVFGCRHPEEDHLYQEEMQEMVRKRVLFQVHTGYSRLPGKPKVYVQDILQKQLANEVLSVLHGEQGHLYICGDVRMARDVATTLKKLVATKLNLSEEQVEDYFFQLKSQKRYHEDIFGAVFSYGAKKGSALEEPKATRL

[3] = Drug level in LPS-challenged BALB/c mouse plasma at 30 mg/kg, po after 6 hrs; assay type: ADME, organism-based; design: dose 30 mg/kg, route oral; outline: as §2
[4] = molecular target: T1, Nitric oxide synthase, inducible; experiment: Inhibition of human iNOS expressed in HEK293 cells assessed as NO production at 100 uM by transient transfection assay; assay type: cell-based
Nitric oxide synthase 3 = molecular target: T3, Nitric oxide synthase 3 (Homo sapiens, UniProt P29474); experiment: Inhibition of human eNOS expressed in HEK293 cells assessed as NO production by transient transfection assay; assay type: cell-based
T3 sequence (P29474 whole entry): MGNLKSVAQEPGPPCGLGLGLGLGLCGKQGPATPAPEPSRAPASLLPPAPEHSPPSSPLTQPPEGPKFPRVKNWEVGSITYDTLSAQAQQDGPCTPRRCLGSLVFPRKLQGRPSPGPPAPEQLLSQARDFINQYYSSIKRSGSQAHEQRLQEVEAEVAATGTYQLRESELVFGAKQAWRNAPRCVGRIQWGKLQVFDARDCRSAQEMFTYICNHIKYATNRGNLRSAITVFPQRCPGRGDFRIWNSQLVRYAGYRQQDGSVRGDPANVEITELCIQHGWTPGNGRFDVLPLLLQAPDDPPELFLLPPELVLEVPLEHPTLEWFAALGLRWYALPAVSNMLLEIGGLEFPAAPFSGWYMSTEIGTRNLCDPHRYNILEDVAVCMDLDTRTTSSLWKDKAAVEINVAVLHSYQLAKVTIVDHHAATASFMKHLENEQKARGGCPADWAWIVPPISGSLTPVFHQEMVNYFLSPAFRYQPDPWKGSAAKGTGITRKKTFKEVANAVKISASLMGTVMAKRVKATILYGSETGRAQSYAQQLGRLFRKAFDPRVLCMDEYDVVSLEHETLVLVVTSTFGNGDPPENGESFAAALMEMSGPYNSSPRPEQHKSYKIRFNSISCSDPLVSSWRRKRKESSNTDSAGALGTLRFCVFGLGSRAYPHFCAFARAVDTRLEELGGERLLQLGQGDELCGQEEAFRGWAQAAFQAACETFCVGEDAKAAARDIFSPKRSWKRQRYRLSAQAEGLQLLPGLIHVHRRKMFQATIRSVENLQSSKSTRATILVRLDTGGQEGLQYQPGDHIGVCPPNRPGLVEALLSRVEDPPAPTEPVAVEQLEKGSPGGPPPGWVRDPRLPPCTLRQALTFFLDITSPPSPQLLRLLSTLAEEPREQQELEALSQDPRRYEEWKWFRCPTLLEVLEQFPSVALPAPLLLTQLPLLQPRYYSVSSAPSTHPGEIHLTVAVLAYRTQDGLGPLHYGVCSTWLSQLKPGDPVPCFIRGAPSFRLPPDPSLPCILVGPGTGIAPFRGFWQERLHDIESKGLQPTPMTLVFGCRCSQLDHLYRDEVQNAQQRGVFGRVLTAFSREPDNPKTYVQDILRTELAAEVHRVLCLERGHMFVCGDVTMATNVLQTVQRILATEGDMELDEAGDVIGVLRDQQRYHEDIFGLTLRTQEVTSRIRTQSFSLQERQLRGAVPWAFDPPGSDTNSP
Outline: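 HEK293 cells grown to ~70% confluence in DMEM/10% FBS with pen/strep, transfected with 15 µg human eNOS plasmid plus Fugene 6 (3:1 µL:µg), 4 h at 37 °C, 10% CO2. Cells replated at 5 × 10⁵/mL, compound added at once, 24 h incubation, then A23187 (83 nM final). After 18 h, NO read by DAN fluorescence.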

Nitric oxide synthase 1 = Nitric oxide synthase 1 (Homo sapiens, UniProt P29475); experiment: Inhibition of human nNOS expressed in HEK293 cells assessed as NO production by transient transfection assay; assay type: cell-based
Nitric oxide synthase 1, sequence (P29475 whole entry): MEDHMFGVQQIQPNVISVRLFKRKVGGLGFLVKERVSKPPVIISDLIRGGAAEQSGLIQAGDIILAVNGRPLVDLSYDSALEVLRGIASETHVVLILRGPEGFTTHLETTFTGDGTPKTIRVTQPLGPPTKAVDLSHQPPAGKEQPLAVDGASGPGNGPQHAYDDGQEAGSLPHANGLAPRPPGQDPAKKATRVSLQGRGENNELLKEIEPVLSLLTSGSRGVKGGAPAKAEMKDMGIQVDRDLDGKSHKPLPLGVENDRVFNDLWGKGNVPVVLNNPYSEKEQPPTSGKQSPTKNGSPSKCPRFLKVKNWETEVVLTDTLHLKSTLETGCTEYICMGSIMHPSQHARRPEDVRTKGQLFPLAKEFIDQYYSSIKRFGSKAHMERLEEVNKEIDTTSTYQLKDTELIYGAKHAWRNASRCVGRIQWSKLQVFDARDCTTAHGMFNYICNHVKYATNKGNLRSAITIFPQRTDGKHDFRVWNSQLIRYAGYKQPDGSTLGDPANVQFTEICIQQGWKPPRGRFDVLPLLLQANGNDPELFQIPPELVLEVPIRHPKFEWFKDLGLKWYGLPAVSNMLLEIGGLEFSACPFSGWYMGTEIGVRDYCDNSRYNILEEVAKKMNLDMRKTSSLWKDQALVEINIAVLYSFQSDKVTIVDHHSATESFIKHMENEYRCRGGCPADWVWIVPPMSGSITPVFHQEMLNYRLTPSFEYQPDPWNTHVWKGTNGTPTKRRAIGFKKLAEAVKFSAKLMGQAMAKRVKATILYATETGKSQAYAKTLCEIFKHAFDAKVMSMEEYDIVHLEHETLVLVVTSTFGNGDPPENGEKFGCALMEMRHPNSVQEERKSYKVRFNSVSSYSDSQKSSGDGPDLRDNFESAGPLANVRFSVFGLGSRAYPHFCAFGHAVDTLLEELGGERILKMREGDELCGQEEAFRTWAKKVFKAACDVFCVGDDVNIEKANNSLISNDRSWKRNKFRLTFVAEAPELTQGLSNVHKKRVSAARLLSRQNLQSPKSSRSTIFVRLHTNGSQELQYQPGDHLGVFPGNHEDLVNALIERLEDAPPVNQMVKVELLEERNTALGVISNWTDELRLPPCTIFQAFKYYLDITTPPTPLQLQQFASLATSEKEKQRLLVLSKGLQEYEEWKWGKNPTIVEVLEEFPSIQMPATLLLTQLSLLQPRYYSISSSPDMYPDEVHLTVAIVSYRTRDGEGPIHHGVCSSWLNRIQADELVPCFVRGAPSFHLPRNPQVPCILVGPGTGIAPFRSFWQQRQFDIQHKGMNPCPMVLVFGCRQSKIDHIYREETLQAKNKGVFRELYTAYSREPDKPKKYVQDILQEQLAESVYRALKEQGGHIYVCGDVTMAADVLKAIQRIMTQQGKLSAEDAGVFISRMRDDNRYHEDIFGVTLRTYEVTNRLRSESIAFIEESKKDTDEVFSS

Compound | EC50 [1] [nM] | EC50 [2] [nM] | concentration at 6 h [3] [ng/mL] | inhibition [4] [%] | Activity (Mus musculus) [%] | EC50 (Nitric oxide synthase 3) [µM] | EC50 (Nitric oxide synthase 1) [nM]
Cc1ncsc1C(=O)N(Cc1c[n+]([O-])cc2c(F)cccc12)c1cccc(Cl)c1 | 87 | 660 | 39 |  | 20 |  | 
Cc1ncsc1C(=O)N(Cc1cc(=O)n(C)c2c(F)cccc12)c1cccc(Cl)c1 | > 100000 |  |  | < 50 |  |  | 
Cc1noc(C)c1C(=O)N(Cc1cc(=O)[nH]c2c(F)c(F)ccc12)c1cccc(Cl)c1 | 3 | 22 |  |  | 67 | 1.2 | 97
Cc1ncsc1C(=O)N(Cc1c(F)c(=O)[nH]c2c(F)cccc12)c1cccc(Cl)c1 | 26 | 130 |  |  | 29 | 35 | > 10000
Cc1ncsc1C(=O)N(Cc1cc[nH]c(=O)c1)c1cccc(Cl)c1 | > 100000 |  |  | < 50 |  |  | 

Now from value to molecule, other results behind:

EC50 [1] [nM] | EC50 [2] [nM] | concentration at 6 h [3] [ng/mL] | inhibition [4] [%] | Compound | Activity (Mus musculus) [%] | EC50 (Nitric oxide synthase 3) [µM] | EC50 (Nitric oxide synthase 1) [nM]
> 100000 |  |  | < 50 | Cc1ncsc1C(=O)N(Cc1ccnc2c(F)cccc12)c1cccc(Cl)c1 |  |  | 
> 100000 |  |  | < 50 | COc1cc(CN(C(=O)c2scnc2C)c2cccc(Cl)c2)c2cccc(F)c2n1 |  |  | 
